TDP2 inh: human TDP2 enzyme inhibitors, primary screen, biochemical, epi absorbance, recombinant enzyme | Tyrosyl-DNA phosphodiesterase 2 (Homo sapiens), O95551 | T5PNP hydrolysis, p-nitrophenol absorbance 415 nm | inhibition, % at 12.8 µM | 0.34% of 370,000 active;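 active means inhibition above the mean of all tested compounds plus 3 SD, set per campaign, cut at about 25% in these data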;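 further: 0% = DMSO with enzyme and 100% = buffer with substrate but no TDP2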
Target sequence (O95551 whole entry, looked up): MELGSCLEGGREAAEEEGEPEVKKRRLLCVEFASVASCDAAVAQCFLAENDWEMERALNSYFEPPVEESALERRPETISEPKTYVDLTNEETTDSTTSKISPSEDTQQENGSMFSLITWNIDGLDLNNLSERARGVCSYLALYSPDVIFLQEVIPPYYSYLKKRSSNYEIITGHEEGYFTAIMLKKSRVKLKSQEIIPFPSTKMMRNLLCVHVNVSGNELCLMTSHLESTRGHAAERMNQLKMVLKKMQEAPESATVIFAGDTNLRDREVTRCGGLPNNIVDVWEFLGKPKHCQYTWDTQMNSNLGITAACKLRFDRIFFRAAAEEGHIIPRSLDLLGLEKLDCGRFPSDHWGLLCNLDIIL
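Assay system: recombinant human TDP2 / Reagent: T5PNP substrate at 5 mM, a TopII-DNA adduct mimic / Measured by: epi absorbance from released p-nitrophenol / Evaluation: % inhibition relative to enzyme-containing and enzyme-free wells / Control set: enzyme-free and DMSO wells / Replicates: each compound tested once, singlicate / Schedule: enzyme reaction with compound for 2 h at 37 °C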
GSTO1 counter: inhibitors of recombinant GSTO1, primary screen, counter-screen for RBBP9 inhibitor project, biochemical, fluorescence polarization; activity-based probe fluorescence polarization; Glutathione S-transferase omega-1 (Homo sapiens), P78417; 1.1% of 300,000 active; inhibition, % at 5.96 µM;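 active means inhibition above the campaign mean inhibition plus 3 SD, cut at about 35% in these data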;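 further: 0% = GSTO1-1 with DMSO and 100% = wells lacking GSTO1-1 enzyme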
Target sequence (P78417 whole entry, looked up): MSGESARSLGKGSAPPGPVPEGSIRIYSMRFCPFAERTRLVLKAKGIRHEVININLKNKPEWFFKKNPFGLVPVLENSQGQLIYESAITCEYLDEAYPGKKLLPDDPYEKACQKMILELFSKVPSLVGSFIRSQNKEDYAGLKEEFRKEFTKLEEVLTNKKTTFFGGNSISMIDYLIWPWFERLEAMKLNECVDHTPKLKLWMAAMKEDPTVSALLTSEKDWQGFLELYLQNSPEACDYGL
PAD4 FP inh: human PAD4 inhibitors, primary screen, biochemical, fluorescence polarization, 1536-well format; Protein-arginine deiminase type-4 (Homo sapiens), Q9UM07; recombinant PAD4, RCA probe fluorescence polarization; inhibition, % at 6.36 µM; 0.41% of 330,000 active;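 active means percent inhibition above a cutoff equal to the mean of all tested compounds plus 3 SD, cut at about 15% in these data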;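 further: 0% = PAD4 with RCA probe and DMSO and 100% = probe without PAD4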
CTSL1 counter: Fasciola hepatica cathepsin L1 inhibitors, primary screen, counter-screen for PFM18AAP inhibitor project, biochemical, QFRET, fluorogenic peptide substrate; recombinant F. hepatica cathepsin L1, Z-Leu-Arg-MCA fluorescence; inhibition, % at 5.96 µM; 0.49% of 300,000 active; AID 1906, 2009;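 active means inhibition above the mean of all tested compounds plus 3 SD, set per screening campaign, cut at about 17% in these data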;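 further: 0% = plate median of test compound wells and 100% = 1 µM Z-Phe-Ala-diazomethylketone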
Apaf1 inhib: inhibitors of human Apaf-1 apoptosome, primary screen, biochemical, DEVD-Rh110 fluorescence, uHTS; 0.71% of 330,000 active; reconstituted apoptosome caspase-3 activity; Apoptotic protease-activating factor 1 (Homo sapiens), O14727; inhibition, % at 20 µM; AID 489030, 2010; active means inhibition of at least 40% at 20 µM;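 further: plate controls were DMSO wells for no effect and DEVD-CHO caspase inhibitor wells for full effect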
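Material: reconstituted apoptosome with Apaf-1, cytochrome c, caspase-9, procaspase-3, dATP; medium: pH 7.5 Hepes buffer with CHAPS, BSA, DTT; also added: cytochrome c and DEVD-Rh110 substrate; timing: 30 min plus 50 min, RT; signal: Rh110 fluorescence intensity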
Apaf-1 inh conf: Apaf-1 inhibitors, single-dose retest, confirmation, biochemical, fluorescence, DEVD-Rh110, 20 µM | shares compounds with Apaf1 inhib | reconstituted apoptosome, caspase-3 DEVD-Rh110 fluorescence | inhibition, % at 20 µM | 25% of 1,800 active | AID 504614, 2011;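 active means mean inhibition of at least 40% at 20 µM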;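 further: plate controls were DMSO wells for no effect and DEVD-CHO caspase inhibitor control wells for full effect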
Rh110 quench: Rh110 fluorescence interference by putative Apaf-1 inhibitors, confirmation, artefact control for Apaf-1 inhibitor project, biochemical, 20 µM. shares compounds with Apaf1 inhib. quenched caspase reaction. activation (fluorescence interference), % at 20 µM. 1,800 tested, under 10 active. AID 504615, 2011;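 active means signal rise of 40% or more at 20 µM, treated as a fluorescence artifact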
Apaf1 inh interf: fluorescence interference of Apaf-1 inhibitor hits, dose response, artefact control for Apaf-1 inhibitor project; shares compounds with Apaf1 inhib; fluorescence interference counterscreen, Apaf-1 assay format; IC50, µM; 460 tested, under 10 active; AID 588538, 2011; call rule not given here
* marks the source's active call; other numbers are inactive results. Rows were chosen to be rich in hits. Some 1.8% of all compounds tested hit in one or more screens of this group.

For CCOc1ccc(-n2c(SCC(=O)c3ccc4ccccc4c3)nnc2-c2ccc(OC)cc2)cc1 the results were TDP2 inh -5.3.
CC(C)C(=O)N1CCC(Oc2cccnc2)CC1 was read as TDP2 inh -2.8.
CCN(CC)C(=O)CC[C@H]1CC[C@]2(CCCN(Cc3ccc(OC)cc3)C2)O1 was read as TDP2 inh 5.9.
O=C1Nc2cc(Cl)c(Cl)cc2N(O)N1c1cccc(Cl)c1 was read as TDP2 inh 1.0, GSTO1 counter -5.3, PAD4 FP inh 2.4, CTSL1 counter -0.7, Apaf1 inhib 44.2*, Apaf-1 inh conf 13.1 and Rh110 quench -2.1.
`COc1ccccc1N1C(C)=CC(=C(C#N)c2nc3ccccc3s2)C=C1C` gave TDP2 inh -5.5, GSTO1 counter 15.4, PAD4 FP inh -6.8, CTSL1 counter 3.4, Apaf1 inhib 55.6*, Apaf-1 inh conf 22.6 and Rh110 quench 1.1.
CCc1ccc(S(=O)(=O)/N=C2\C=C(NS(=O)(=O)c3ccccc3)C(=O)c3ccccc32)cc1 was read as TDP2 inh 18.0, Apaf1 inhib 57.4*, Apaf-1 inh conf 50.8*, Rh110 quench 1.9 and Apaf1 inh interf >100.
CN(Cc1c(C(=O)N/N=C/c2ccccc2)nnn1-c1nonc1N)c1ccccc1 was read as TDP2 inh -2.5, GSTO1 counter 3.2, PAD4 FP inh -3.1, CTSL1 counter 0.4 and Apaf1 inhib 19.2.
`COc1ccc(C(CNC(=O)COc2c(C)cc(C)cc2C)N2CCOCC2)cc1` (stereo not given) gave TDP2 inh 2.4, PAD4 FP inh -0.8, Apaf1 inhib 66.5*, Apaf-1 inh conf 44.8*, Rh110 quench 7.2 and Apaf1 inh interf >100.
Screening CCN(CC)c1ccc(C2Nc3cccc4cccc(c34)N2)c(O)c1 returned TDP2 inh 5.0, GSTO1 counter 30.0, PAD4 FP inh -4.2, CTSL1 counter -2.6 and Apaf1 inhib 12.2.
Screening COC(=O)Cc1nnn2c1CC(OC)c1ccccc1-2 (stereo not given) returned TDP2 inh -2.3.
For O=C(/C=C/c1ccco1)c1ccc(NC(=O)C23CC4CC(CC(C4)C2)C3)cc1 the results were TDP2 inh 4.3, GSTO1 counter -23.8, PAD4 FP inh -29.0, CTSL1 counter -2.0, Apaf1 inhib 45.4*, Apaf-1 inh conf 15.4 and Rh110 quench 3.5.
For O=C(O)CC(C(=O)O)N1C(=O)/C(=C/C=C/c2ccco2)SC1=S (stereo not given) the results were TDP2 inh 10.7, GSTO1 counter 36.7*, PAD4 FP inh -4.1, CTSL1 counter 1.0, Apaf1 inhib 85.4*, Apaf-1 inh conf 48.7*, Rh110 quench 1.2 and Apaf1 inh interf >100.
CN(C)C/C=C/C(=O)Nc1cccc(-c2c[nH]c3ncnc(Oc4ccc(NC(=O)CC(=O)Nc5ccc(F)cc5)cc4F)c23)c1 was read as PAD4 FP inh -15.7, Apaf1 inhib 63.0*, Apaf-1 inh conf 21.6 and Rh110 quench 0.8.
`CCN(CC)C(=O)Cn1cc(C(=O)C(=O)N(C)C2CCN(C)CC2)c2ccccc21` gave TDP2 inh -4.7, GSTO1 counter 0.8, PAD4 FP inh 4.0, CTSL1 counter -2.2 and Apaf1 inhib 7.4.
For CCN(CC)CCOC(=O)c1ccc(NC(=O)CCCN2C(=O)S/C(=C/c3ccc(OC)cc3)C2=S)cc1 the results were GSTO1 counter -15.4, PAD4 FP inh -25.8, CTSL1 counter 3.0, Apaf1 inhib 44.1*, Apaf-1 inh conf 26.9 and Rh110 quench 6.9.
CCN(Cc1ccccc1)C(=O)c1cccc(S(=O)(=O)N2CCN(c3ccc(F)cc3)CC2)c1 was read as TDP2 inh -5.1, GSTO1 counter -6.9, PAD4 FP inh 1.4, CTSL1 counter -4.3, Apaf1 inhib 42.1*, Apaf-1 inh conf 38.8 and Rh110 quench 0.1.
`O=C(NCCc1ccccc1)O[C@H]1CC[C@@]23CCCN2C(=O)CCC[C@H]3C1` gave TDP2 inh 0.1.
CCC(C)N(C(=O)Cn1nc(Cc2ccncc2)c2ccccc2c1=O)C(C)CC (stereo not given) was read as TDP2 inh 1.9.
Screening CC(C)C(=O)NC(c1cccs1)c1cc([N+](=O)[O-])c2cccnc2c1O (stereo not given) returned GSTO1 counter -1.6, PAD4 FP inh -9.1, CTSL1 counter 3.6, Apaf1 inhib 68.3*, Apaf-1 inh conf 34.6 and Rh110 quench 4.7.
`COc1ccccc1OCc1nc(C#N)c(NCCCn2ccnc2)o1` gave TDP2 inh 1.9, GSTO1 counter 20.5, PAD4 FP inh 0.2, CTSL1 counter 2.2 and Apaf1 inhib 0.2.
For COc1ccc(C(CNC(=O)c2cccc(NS(=O)(=O)c3ccc(C)c(F)c3)c2)N(C)C)cc1 (stereo not given) the results were TDP2 inh -6.2, GSTO1 counter 5.4, PAD4 FP inh -2.9, CTSL1 counter -5.0, Apaf1 inhib 52.3*, Apaf-1 inh conf 37.5 and Rh110 quench -6.2.
`O=C(CCc1ccccc1)NNc1cc(N2CCCCC2)nc(N2CCCCC2)n1` gave TDP2 inh -11.6, GSTO1 counter 8.7, PAD4 FP inh -5.2, CTSL1 counter 5.8, Apaf1 inhib 60.4*, Apaf-1 inh conf 44.5*, Rh110 quench 4.3 and Apaf1 inh interf >100.
CC(CC(=O)Nc1ccc(Cl)c(S(=O)(=O)N2CCOCC2)c1)c1ccccc1 (stereo not given) was read as TDP2 inh 12.5 and Apaf1 inhib 10.9.
`CCN1/C(=C/c2ccc3cc(C)ccc3[n+]2CC)Sc2cc(C)c(C)cc21` gave TDP2 inh -3.6, Apaf1 inhib 64.5*, Apaf-1 inh conf 59.6*, Rh110 quench -18.9 and Apaf1 inh interf >100.

High-throughput results as filed in PubChem.
